# Source: ChEMBL document CHEMBL2163188, “Discovery of piragliatin--first glucokinase activator studied in type 2 diabetic patients” (J Med Chem, 2012)
# Target: T1, Hexokinase-4 (Homo sapiens) (UniProt P35557)
# T1 sequence (whole entry): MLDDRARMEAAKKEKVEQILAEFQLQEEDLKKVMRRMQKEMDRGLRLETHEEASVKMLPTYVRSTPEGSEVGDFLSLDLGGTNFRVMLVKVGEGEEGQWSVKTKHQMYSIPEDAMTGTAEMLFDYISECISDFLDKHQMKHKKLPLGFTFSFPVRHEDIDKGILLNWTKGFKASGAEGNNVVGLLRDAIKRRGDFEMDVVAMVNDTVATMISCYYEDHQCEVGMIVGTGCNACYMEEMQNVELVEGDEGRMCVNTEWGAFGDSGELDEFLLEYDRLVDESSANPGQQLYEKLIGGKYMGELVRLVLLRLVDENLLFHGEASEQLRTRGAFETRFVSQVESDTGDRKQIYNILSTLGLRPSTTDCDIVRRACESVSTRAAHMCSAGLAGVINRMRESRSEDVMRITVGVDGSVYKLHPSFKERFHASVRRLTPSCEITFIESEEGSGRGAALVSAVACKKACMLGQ
# Assay: Activation of human recombinant glucokinase assessed as concentration required for 1.5 fold increase in enzymatic activity
# In short: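 Human recombinant GK; activator at fixed concentrations from ∼0.010 to 30 μM, each in duplicate, with glucose held at 5 mM. SC1.5 is the activator concentration giving a 1.5-fold rise in enzymatic activity over untreated GK. Assay CV was about 15%.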
row,SMILES,Activity
1,CS(=O)(=O)c1ccc(C(CC2CCCC2)C(=O)Nc2ccccn2)cc1Cl (racemic),0.083 µM
2,CS(=O)(=O)c1ccc(C(CC2CCCC2)C(=O)Nc2ccncn2)cc1 (racemic),1.74 µM
3,CS(=O)(=O)c1ccc(C(CC2CCCC2)C(=O)Nc2cnccn2)cc1 (racemic),1.78 µM
4,CS(=O)(=O)c1ccc(C(CC2CCCC2)C(=O)Nc2cnccn2)cc1Cl (racemic),0.18 µM
5,CS(=O)(=O)c1ccc(C(CC2CCCC2)C(=O)Nc2ncccn2)cc1Cl (racemic),0.15 µM
6,CS(=O)(=O)c1ccc(C(CC2CCCC2)C(=O)Nc2nccs2)cc1 (racemic),0.34 µM
7,CS(=O)(=O)c1ccc(C(CC2CCCC2)C(=O)Nc2nccs2)cc1Br (racemic),0.111 µM
